Laboratory results published in ChEMBL document CHEMBL1124622, “Synthesis and antiviral activity of 3'-C-cyano-3'-deoxynucleosides” (J Med Chem, 1989).
≈ marks a conversion by molar mass, not a printed value.

How the values were obtained:
[1] = system: Moloney murine sarcoma virus; experiment: In vitro effective dose against Moloney murine sarcoma virus induced transformation of C3H embryo fibroblast cells.; type: functional; conditions: read-out: ED50 (the source's name)
Method in brief: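 C3H mouse embryo cells are seeded at 20 000 cells/mL per well and grown 24 h. They are infected with 80 foci-forming units of Moloney MSV for 90 min, then given fresh medium with varying compound concentrations. Transformation is examined microscopically after 6-7 days. ED50 is the dose giving a 50% reduction in transformation.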

[2] = In vitro minimum cytotoxic concentration in C3H embryo fibroblast cells.; type: functional; conditions: Mus musculus
Method in brief: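 Minimal cytotoxic concentration in C3H mouse embryo cells, run in the same 48-well setup as the MSV transformation assay: the concentration producing microscopically visible alteration of cell morphology.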

[3] = Minimum cytotoxic concentration in HeLa cell cultures; type: cell-based; conditions: human, HeLa cells
[4] = system: HeLa; experiment: Minimum inhibitory concentration against Vesicular stomatitis virus in HeLa cell cultures; type: functional; conditions: Homo sapiens
Method in brief: (§1)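 Confluent HeLa, Vero or primary rabbit kidney cell cultures in microtiter trays are inoculated with 100 CCID50 of virus. After 1 h adsorption, residual virus is removed and cells are incubated with varying compound concentrations. Cytopathogenicity is recorded once it is complete in untreated virus-infected controls. MIC is the concentration inhibiting virus-induced cytopathogenicity.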

[5] = system: HeLa; experiment: Minimum inhibitory concentration against polio virus 1 in HeLa cell cultures; type: functional; conditions: Homo sapiens; method in brief: as §1
[6] = organism: Homo sapiens; experiment: Cytotoxic dose against uninfected human MT-4 cell; type: functional; conditions: MT4, read-out: CD50 (the source's name)
Method in brief: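 Cytotoxicity counterpart of the HIV assay: uninfected human MT-4 lymphocytes exposed to the compounds. CD50 is the dose that reduces viability of these uninfected cells by 50%.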

[7] = system: Human immunodeficiency virus 1; experiment: Effective dose against HIV-1 induced cytopathogenicity in human MT-4 cell.; type: functional; conditions: Human immunodeficiency virus 1, MT4; read-out: ED50 (the source's name)
Method in brief: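 HIV (HTLV-III_B) is taken from the culture supernatant of a persistently infected HUT-78 line. Human MT-4 lymphocytes are infected and the assay scores inhibition of virus-induced cytopathogenicity. ED50 is the dose giving 50% protection of MT-4 cells against the viral cytopathic effect.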

[8] = Minimum cytotoxic concentration in primary rabbit kidney cell cultures; type: cell-based, Oryctolagus cuniculus; conditions: primary rabbit kidney cells
[9] = system: Coxsackievirus B4; experiment: Minimum inhibitory concentration against Coxsackie virus B4 in Vero cell cultures; type: functional; conditions: Enterovirus B; method in brief: as §1
[10] = system: Semliki Forest virus; experiment: Minimum inhibitory concentration against forest virus in Vero cell cultures; type: functional; method in brief: as §1
[11] = system: Sindbis virus; experiment: Minimum inhibitory concentration against Sindbis virus in Vero cell cultures; type: functional; method in brief: as §1
[12] = system: Human respirovirus 3; experiment: Minimum inhibitory concentration against parainfluenza 3 virus in Vero cell cultures; type: functional; method in brief: as §1
[13] = system: Mammalian orthoreovirus 1; experiment: Minimum inhibitory concentration against reovirus in Vero cell cultures; type: functional; method in brief: as §1
[14] = system: Vaccinia virus; experiment: (§2) Minimum inhibitory concentration against Vaccinia virus in primary rabbit kidney cell cultures; type: functional; conditions: Orthopoxvirus vaccinia; method in brief: as §1
[15] = system: Vesicular stomatitis virus; experiment: (§3) Minimum inhibitory concentration against Vesicular stomatitis virus in primary rabbit kidney cell cultures; type: functional; method in brief: as §1
[16] = system: HeLa; experiment: Minimum inhibitory concentration against Coxsackie virus B4 in HeLa cell cultures; type: functional; conditions: Homo sapiens; method in brief: as §1
[17] = Minimum cytotoxic concentration in Vero cell cultures; type: cell-based; conditions: chlorocebus sabaeus, Vero cells
[18] = organism: Oryctolagus cuniculus; experiment: Minimum inhibitory concentration against Herpes simplex virus 1(KOS) in primary rabbit kidney cell cultures; type: functional; method in brief: as §1
[19] = organism: Oryctolagus cuniculus; experiment: Minimum inhibitory concentration against Herpes simplex virus 2 (G) in primary rabbit kidney cell cultures; type: functional; method in brief: as §1
[20] = organism: Oryctolagus cuniculus; experiment: as §2; type: functional; method in brief: as §1
[21] = organism: Oryctolagus cuniculus; experiment: as §3; type: functional; method in brief: as §1
[22] = organism: Oryctolagus cuniculus; experiment: Minimum cytotoxic concentration in primary rabbit kidney cell cultures

Row | SMILES | EC50 [1] [µg/mL] | MCC [2] [µg/mL] | MCC [3] [µg/mL] | MIC [4] [µg/mL] | MIC [5] [µg/mL] | CC50 [6] [µM] | EC50 [7] [µM] | MCC [8] [µg/mL] | MIC [9] [µg/mL] | MIC [10] [µg/mL] | MIC [11] [µg/mL] | MIC [12] [µg/mL] | MIC [13] [µg/mL] | MIC [14] [µg/mL] | MIC [15] [µg/mL] | MIC [16] [µg/mL] | MCC [17] [µg/mL] | further results
1 | CC(C)(C)[Si](C)(C)OC[C@H]1O[C@@H](n2cnc3c(N)ncnc32)[C@H](O[Si](C)(C)C(C)(C)C)[C@@H]1C#N | > 1.6 | 8 | 400 | 150 (≈ 297 µM) | > 200 | 5.1 | 2.1 | 10 | > 4 | > 4 | > 4 | > 4 | > 4 | > 4 | > 4 | > 200 | 10 | 
2 | CC(C)(C)[Si](C)(C)OC[C@H]1O[C@@H](n2ccc(=O)[nH]c2=O)[C@H](O[Si](C)(C)C(C)(C)C)[C@@H]1C#N | 5.6 (≈ 11.6 µM) | > 8 | > 40 | > 10 | > 10 | 6.6 | 3.2 | > 10 | > 4 | > 4 | > 4 | > 4 | > 4 | > 4 | > 4 | > 10 | > 10 | 
3 | Cc1cn([C@H]2C[C@H](C#N)[C@@H](CO)O2)c(=O)[nH]c1=O | > 16 | 80 | 200 | > 100 | > 100 | 30 | > 16 | 100 | > 10 | > 10 | > 10 | > 10 | > 10 | 20 (≈ 79.6 µM) | > 40 | > 100 | > 10 | 
4 | N#C[C@H]1[C@@H](O)[C@H](n2ccc(=O)[nH]c2=O)O[C@@H]1CO | > 200 | > 200 | > 200 | > 200 | > 200 | 147 | > 80 | > 200 | > 100 | > 100 | > 100 | > 100 | > 100 | > 200 | > 200 | > 200 | > 200 | 
5 | CC(C)(C)[Si](C)(C)OC[C@H]1O[C@@H](n2ccc(=O)[nH]c2=O)[C@H](O[Si](C)(C)C(C)(C)C)[C@H]1C#N | 2.2 (≈ 4.57 µM) | > 3.2 | 4 | > 1 | > 4 | 1.6 | > 6.04 | > 4 | > 1 | > 1 | > 1 | > 1 | > 1 | > 1 | > 1 | > 4 | 4 | 
6 | N#C[C@@H]1[C@@H](O)[C@H](n2cnc3c(N)ncnc32)O[C@@H]1CO | 6.6 (≈ 23.9 µM) | > 40 | 400 | 150 (≈ 543 µM) | > 200 | 2.9 | > 1.6 | 200 | 100 (≈ 362 µM) | 20 (≈ 72.4 µM) | 10 (≈ 36.2 µM) | 70 (≈ 253 µM) | > 100 | 4 (≈ 14.5 µM) | > 200 | > 200 | 200 | 
7 | Cc1cn([C@H]2C[C@@H](C#N)[C@@H](CO)O2)c(=O)[nH]c1=O | > 250 | > 250 | > 400 | > 400 | > 400 | > 250 | > 250 | > 400 | > 400 | > 400 | > 400 | > 200 | > 200 | > 400 | > 400 | > 400 | > 400 | 
8 | N#C[C@@H]1[C@@H](O)[C@H](n2ccc(=O)[nH]c2=O)O[C@@H]1CO | 260 (≈ 1030 µM) | 400 | > 400 | > 200 | > 200 | > 400 | > 400 | > 200 | > 200 | > 200 | > 200 | > 200 | > 200 | 4 (≈ 15.8 µM) | > 200 | > 200 | 400 | 
9 | Cc1cn(C2C=C(C#N)C(CO)O2)c(=O)[nH]c1=O (centres undefined) | 191 (≈ 766 µM) | > 250 | 400 | 150 (≈ 602 µM) | > 200 | 24 | > 50 | 200 | > 100 | > 40 | > 100 | > 40 | > 40 | > 100 | > 100 | > 200 | > 100 | 
10 | N#CC1C(CO)OC(n2ccc(N)nc2=O)C1O (centres undefined) | 43 (≈ 170 µM) | > 200 | 100 | 70 (≈ 278 µM) | > 40 | 22.7 | > 10 | > 100 | > 100 | > 100 | > 100 | > 100 | > 100 | 40 (≈ 159 µM) | > 100 | > 40 | 200 | 
11 | CC(C)(C)[Si](C)(C)OCC1OC(n2ccc(N)nc2=O)C(O[Si](C)(C)C(C)(C)C)C1C#N (centres undefined) | > 1.6 | 8 | > 4 | > 1 | > 1 | 6.1 | > 3.2 | > 10 | > 4 | > 4 | > 4 | > 4 | > 4 | > 4 | > 4 | > 1 | 10 | 
12 | Cc1cn(C2CC(C#N)C(CO[Si](C)(C)C(C)(C)C)O2)c(=O)[nH]c1=O (centres undefined) | > 16 | 80 | 100 | > 40 | > 40 | 31 | > 16 | > 100 | > 100 | > 100 | > 100 | > 100 | 20 (≈ 54.7 µM) | > 40 | > 40 | > 40 | > 100 | 
13 | Cc1cn(C2OC(CO)C(C#N)C2O)c(=O)[nH]c1=O (centres undefined) | > 250 | > 250 | > 400 | > 200 | > 200 | 232 | > 250 | 400 | > 100 | 300 (≈ 1120 µM) | 150 (≈ 561 µM) | > 100 | > 200 | 150 (≈ 561 µM) | > 200 | > 200 | > 200 | 
14 | CC(=O)Nc1ccn(C2OC(CO[Si](C)(C)C(C)(C)C)C(C#N)C2O[Si](C)(C)C(C)(C)C)c(=O)n1 (centres undefined) | 2.2 (≈ 4.21 µM) | > 3.2 | > 4 | > 1 | > 4 | 4.8 | > 3.2 | > 4 | > 4 | > 4 | > 4 | > 4 | > 4 | > 1 | > 1 | 2 (≈ 3.83 µM) | > 4 | 
15 | Nc1nccc2c1ncn2[C@@H]1C[C@H](CO)[C@@H](O)[C@H]1O [3-DEAZAARISTEROMYCIN A] |  |  | > 400 | 1 (≈ 3.78 µM) | > 400 |  |  | > 400 | 100 (≈ 378 µM) | > 400 | 300 (≈ 1140 µM) | 4 (≈ 15.1 µM) | 7 (≈ 26.5 µM) | 2 (≈ 7.57 µM) | 0.7 (≈ 2.65 µM) | > 400 | 400 | 
16 | NC(=O)c1ncn([C@@H]2O[C@H](CO)[C@@H](O)[C@H]2O)n1 [RIBAVIRIN] |  |  | > 200 | 20 (≈ 81.9 µM) | 70 (≈ 287 µM) |  |  |  | 100 (≈ 409 µM) | 300 (≈ 1230 µM) | 70 (≈ 287 µM) | 40 (≈ 164 µM) | 70 (≈ 287 µM) |  |  | 70 (≈ 287 µM) | > 400 | MIC [18]: > 400 µg/mL; MIC [19]: > 400 µg/mL; MIC [20]: 10 µg/mL (≈ 40.9 µM); MIC [21]: 300 µg/mL (≈ 1230 µM); MCC [22]: > 400 µg/mL
17 | Nc1ncnc2c1ccn2[C@@H]1O[C@H](CO)[C@@H](O)[C@H]1O [TUBERCIDIN] |  |  | > 0.4 | 0.07 (≈ 0.263 µM) | 0.4 (≈ 1.5 µM) |  |  |  | > 0.1 | > 0.1 | 0.2 (≈ 0.751 µM) | > 0.1 | > 0.1 | 0.1 (≈ 0.376 µM) | 0.07 (≈ 0.263 µM) | 0.4 (≈ 1.5 µM) | 0.4 | MCC [22]: > 0.4 µg/mL
